# High-throughput results: PubChem, several laboratories
# An excerpt weighted towards active compounds, which were near 3.1% of everything screened.
# H9c2 TAG inh = inhibitors of triacylglycerol accumulation, primary screen, cell-based, uHTS, fluorescence, H9c2; 230,000 tested, 0.66% active; H9c2 cells, Nile Red lipid (TAG) fluorescence; cells loaded with 200 µM oleic acid; AID 651582, 2012; inhibition, % at 12.5 µM;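 active means pattern-corrected inhibition of lipid staining of at least 50% with the nuclear-stain viability signal not falling by more than 50%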;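 further: 0% = DMSO wells and 100% = triacsin C control wells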
# Beta cell apopt = inhibitors of cytokine-induced beta cell apoptosis, primary screen, luminescence. 300,000 tested, 0.8% active. AID 435005, 2010. protection from apoptosis, % (test concentration not listed). INS-1E cytokine-induced death, ATP luminescence, 48 h; percent of positive-control rescue, neutral wells zero;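 active means Every replicate reaches about 75%, or at least half do and their mean reaches it too, limit read from the data; inconclusive means At least half of replicates reach the limit but their mean does not; inactive means Under half of replicates reach the limit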;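 further: 0% = cytokine-treated negative control wells and 100% = positive control rescue; higher means more ATP so stronger rescue from cytokine killing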
# Calb FLC = C. albicans growth inhibition with fluconazole, primary screen, CaCi-2 strain, Alamar Blue fluorescence | C. albicans CaCi-2 + fluconazole, 48 h | growth inhibition, % (test concentration not listed) | 300,000 tested, 0.57% active | AID 1979, 2009;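 active means growth inhibition above about 58% in most replicates, limit read from the data, passing the limit was not always enough; inconclusive means exactly half the replicates above a set limit; inactive means most replicates below a set limit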;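 further: all wells also contain fluconazole at 8 µg/ml as a sub-toxic cotreatment; 0% = median of DMSO wells and 100% = median of geldanamycin control wells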
# CSC inhib = cancer stem cell viability inhibitors, primary screen, luminescence | AID 2717, 2010 | inhibition, % at 7.5 µM | 300,000 tested, 1.1% active | cancer stem cell-like cells viability; in the data active means inhibition above about 75%; inconclusive means no clear call, values can overlap the other calls; tested in HMLE shEcad cells
# T cruzi inh = inhibitors of intracellular T. cruzi growth, primary screen, luminescence, NIH3T3 host cells | 300,000 tested, 1.4% active | inhibition, % (concentration not given with the values) | AID 1885, 2009 | T. cruzi beta-gal in NIH3T3, 90 h;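 active means mean inhibition across valid replicates above about 55%, limit read from the data; inconclusive means mean below that limit but half or more replicates reach it; inactive means mean below it, under half of replicates reach it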;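 further: signal also drops with host cell toxicity which is not excluded here; 0% = plate median of DMSO wells and 100% = zero luminescence signal; higher percent means less beta-gal luminescence so fewer parasites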
#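 Assay system: NIH/3T3 host cells with β-galactosidase reporter T. cruzi; input: 5,000 host fibroblasts per well; compound: single 50 nL compound addition per well in DMSO; timing: ≥90 h infection period, 3 h prior cell attachment; measured by: GalScreen β-gal luminescence, detergent lysis, 60 min; evaluation: percent inhibition of parasite-derived β-gal signal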
# Bfl-1 A1 inh = caspase 3/7 activation in MEF A1-2A-BIM cells, primary screen, A1 inhibitor project, cell-based, luminescence, HTS; Caspase-Glo 3/7 luminescence, 3 h; percent of clofoctol response, vehicle zero; caspase activation, % (test concentration not listed); 330,000 tested, 0.066% active; AID 2462, 2010;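 active means over half of replicate activation scores above 10%, or exactly half above 10 with the replicate mean above 10; inconclusive means replicate mean below 10 yet half the replicates above 10; inactive means over half of replicates below 10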
# Active calls of the source: *; ? = inconclusive; · = no result shown.
SMILES,H9c2 TAG inh,Beta cell apopt,Calb FLC,CSC inhib,T cruzi inh,Bfl-1 A1 inh
COc1ccc(C(=O)COC(=O)c2nn(C)cc2Cl)cc1,·,0,0,-15,-10,-8
CN1CCN(C(=O)/C(=C/c2cn(S(=O)(=O)N(C)C)c3ccccc23)NC(=O)c2ccccc2)CC1,·,2,22,-4,2,0
COc1ccc(-c2nnc(Nc3nc4c(OC)cccc4s3)o2)cc1,-7,3,-6,81*,-6,0
Cc1cc(SCC(=O)N/N=C/c2ccc(O)c(O)c2O)c(C)cc1Br,·,33,107*,-19,28,1
CC(NC(=O)CN1C(=O)NC(C)(c2cccc3ccccc23)C1=O)c1ccccc1 (stereo unspecified),·,-7,-7,-3,-8,1
CN(C)C(=O)c1cccc(-c2csc(N3CCC(C(N)=O)CC3)n2)c1,·,-7,·,-28,·,0
CCC(CO)Oc1cc(NCc2ccc(C)c(C)c2)c2ncn(C(C)C)c2c1 (stereo unspecified),3,101*,·,·,·,0
O=C1CCC[C@@H]2Cc3[nH]c4c(Cl)ccc(Cl)c4c3[C@@H]3CCN1[C@H]23,3,-9,19,4,64*,0
O=C(COc1ccccc1)N=C1SC2CS(=O)(=O)CC2N1c1ccccc1F (stereo unspecified),·,-3,13,-2,0,1
CC(=O)N1CCC(=NNC(=O)c2cc3ccccc3cc2O)CC1,·,-2,82*,-16,-8,1
CCn1ccnc1CN(C)Cc1cn(-c2ccc(C)cc2)nc1-c1cccc(C)c1,1,-2,-7,-2,66*,-1
O=C(NC1CCCCC1)C(c1ccc(F)cc1)N(C(=O)Cc1ccsc1)c1ccc(F)cc1 (stereo unspecified),·,-5,11,-14,74*,1
CCOc1ccccc1OCCC(=O)N1CCN(S(=O)(=O)c2ccccc2[N+](=O)[O-])CC1,15,-2,·,·,·,21*
COc1cccc(CN(C)C(=O)c2cc(COc3ccc4ncccc4c3)on2)c1,-23,76*,-8,8,27,-1
CCCCCCCCCCCCCCCC[n+]1ccc(/C=N/O)cc1,·,123*,·,100*,·,1
CN(C)C(CNC(=O)c1cccc(S(=O)(=O)NCc2ccccc2)c1)c1ccccc1 (stereo unspecified),5,·,·,·,·,·
O=C(O)c1cc(N=Nc2c(O)[nH]c3ccc([N+](=O)[O-])cc23)ccc1Cl,·,-5,-2,-8,0,-5
Cc1ccc(NC(=S)N=Nc2c(O)[nH]c3ccccc23)cc1,16,·,14,53,68*,-1
Oc1c(CN2CCc3ccccc3C2)cc(Cl)c2cccnc12,11,8,83*,84*,51,0
CCOC(=O)CNC(=O)Cc1ccc(OC)cc1,3,0,-6,-13,-30,-1
O=C(N/N=C\c1ccc(-c2ccccc2[N+](=O)[O-])o1)C1COc2ccccc2O1 (stereo unspecified),·,3,-2,-9,-7,0
C=C(C)COc1ccc(-c2ncncc2-c2ccccc2OC)c(O)c1,·,-4,15,18,66*,-1
COc1ccc(NC(=O)N(C)C[C@H]2OCCCC[C@H](C)Oc3ccc(NC(=O)Nc4ccc5c(c4)OCO5)cc3C(=O)N([C@@H](C)CO)C[C@@H]2C)cc1,-24,·,·,·,·,·
O=C(O)C1CCCN1C(=O)C1CCN(S(=O)(=O)c2cccc(C(F)(F)F)c2)CC1 (stereo unspecified),13,·,·,·,·,·
CCOc1ccc(-n2c(C)cc(/C=N/N(C)C)c2C)cc1,4,2,-27,-3,56*,0
SMILES,H9c2 TAG inh,Beta cell apopt,Calb FLC,CSC inhib,T cruzi inh,Bfl-1 A1 inh
O=C(CN1CCOCC1)Nc1ncc(Cc2ccccc2Cl)s1,·,·,4,·,13,0
CCC1(c2ccc(F)cc2)NC(=O)N(CC(=O)Nc2cccc(S(=O)(=O)N3CCOCC3)c2)C1=O (stereo unspecified),23,·,·,·,·,·
Cc1ccc(Cc2cnc(NC(=O)c3ccco3)s2)cc1,·,0,?,50,-13,-4
O=C(OCn1ncc(Cl)c(Cl)c1=O)c1ccc(F)cc1,·,102*,107*,·,63*,0
O=C(Cn1c(=O)cnc2ccccc21)NNC(=O)c1ccccc1Cl,5,-7,·,-6,·,0
COc1cc(C(=S)N2CCN(c3ccccc3Cl)CC2)cc(O)c1O,-1,-4,91*,41,18,-1
CCN(CC(O)Cn1c2ccccc2c2ccccc21)S(=O)(=O)c1ccc(F)cc1 (stereo unspecified),·,4,20,10,-4,0
COc1ccc2[nH]c(CN3CCN(CCC(C)C)C(CCO)C3)c(C)c2c1 (stereo unspecified),12,-6,-16,-1,61*,0
CCN(CC)S(=O)(=O)c1ccc(OCC2CCCCO2)c([N+](=O)[O-])c1 (stereo unspecified),·,-6,-1,-12,7,0
CC(C)(C)OC(=O)N1Cc2ccccc2C[C@H]1C(=O)NCC(=O)NCC1CCCO1 (stereo partly specified),·,-5,3,-5,1,0
O=C1CCC(C(=O)Nc2cccc(S(=O)(=O)Nc3ccccc3F)c2)=NN1,-1,-6,·,5,·,-1
CCN(c1ccccc1)S(=O)(=O)c1ccc(Cl)c(NC(=O)COC(=O)c2ccc(O)cc2)c1,·,1,2,-1,9,0
O=C1NC(=S)S/C1=C\c1ccc(SCc2ccccc2)o1,·,8,·,76*,·,1
Cc1ccc(S(=O)(=O)N2CCCN(C(=O)CNC(=O)c3cccc(C)c3)CC2)cc1,4,-1,·,-23,·,0
CN1CCN(C(=O)CCN2C(=O)/C(=C/c3cccc(Br)c3)SC2=S)CC1,·,-35,-24,53,-1,-1
CN(C)S(=O)(=O)Oc1cccc(C(=O)Nc2cccc(Cl)c2)c1,-13,-1,108*,22,8,-6
COc1cccc(OC)c1C(=O)OCC(=O)NC1CCCCCC1,-26,0,·,·,·,0
Cc1ccc(S(=O)(=O)Nc2c(C)n(C)n(-c3ccccc3)c2=O)cc1C(=O)NCc1ccco1,9,·,·,·,·,·
c1ccc(-c2ccc(-n3ccnc3)cc2)cc1,·,-5,-30,-8,56*,-7
CC(=O)O[C@H]1C[C@@]2(O)[C@@H](OC(=O)c3ccccc3)C3[C@@](C)([C@@H](O)C[C@H]4OC[C@@]34OC(C)=O)[C@@H](O)[C@H](OC(C)=O)C(=C1C)C2(C)C (stereo partly specified),·,·,0,-5,3,0
N=c1c(S(=O)(=O)c2ccc(Cl)cc2)cc2c(=O)n3ccccc3nc2n1CCc1ccccc1,23,3,0,19,58*,0
CC(C)(C)C(=O)NC(Nc1cccc2cccnc12)C(Cl)(Cl)Cl (stereo unspecified),·,78*,-10,·,8,0
